pIC50: −log10 of the molar value.

Experiment [1] has as its target T1, Angiotensin-converting enzyme (Oryctolagus cuniculus, UniProt P12822).
T1 sequence (P12822 whole entry): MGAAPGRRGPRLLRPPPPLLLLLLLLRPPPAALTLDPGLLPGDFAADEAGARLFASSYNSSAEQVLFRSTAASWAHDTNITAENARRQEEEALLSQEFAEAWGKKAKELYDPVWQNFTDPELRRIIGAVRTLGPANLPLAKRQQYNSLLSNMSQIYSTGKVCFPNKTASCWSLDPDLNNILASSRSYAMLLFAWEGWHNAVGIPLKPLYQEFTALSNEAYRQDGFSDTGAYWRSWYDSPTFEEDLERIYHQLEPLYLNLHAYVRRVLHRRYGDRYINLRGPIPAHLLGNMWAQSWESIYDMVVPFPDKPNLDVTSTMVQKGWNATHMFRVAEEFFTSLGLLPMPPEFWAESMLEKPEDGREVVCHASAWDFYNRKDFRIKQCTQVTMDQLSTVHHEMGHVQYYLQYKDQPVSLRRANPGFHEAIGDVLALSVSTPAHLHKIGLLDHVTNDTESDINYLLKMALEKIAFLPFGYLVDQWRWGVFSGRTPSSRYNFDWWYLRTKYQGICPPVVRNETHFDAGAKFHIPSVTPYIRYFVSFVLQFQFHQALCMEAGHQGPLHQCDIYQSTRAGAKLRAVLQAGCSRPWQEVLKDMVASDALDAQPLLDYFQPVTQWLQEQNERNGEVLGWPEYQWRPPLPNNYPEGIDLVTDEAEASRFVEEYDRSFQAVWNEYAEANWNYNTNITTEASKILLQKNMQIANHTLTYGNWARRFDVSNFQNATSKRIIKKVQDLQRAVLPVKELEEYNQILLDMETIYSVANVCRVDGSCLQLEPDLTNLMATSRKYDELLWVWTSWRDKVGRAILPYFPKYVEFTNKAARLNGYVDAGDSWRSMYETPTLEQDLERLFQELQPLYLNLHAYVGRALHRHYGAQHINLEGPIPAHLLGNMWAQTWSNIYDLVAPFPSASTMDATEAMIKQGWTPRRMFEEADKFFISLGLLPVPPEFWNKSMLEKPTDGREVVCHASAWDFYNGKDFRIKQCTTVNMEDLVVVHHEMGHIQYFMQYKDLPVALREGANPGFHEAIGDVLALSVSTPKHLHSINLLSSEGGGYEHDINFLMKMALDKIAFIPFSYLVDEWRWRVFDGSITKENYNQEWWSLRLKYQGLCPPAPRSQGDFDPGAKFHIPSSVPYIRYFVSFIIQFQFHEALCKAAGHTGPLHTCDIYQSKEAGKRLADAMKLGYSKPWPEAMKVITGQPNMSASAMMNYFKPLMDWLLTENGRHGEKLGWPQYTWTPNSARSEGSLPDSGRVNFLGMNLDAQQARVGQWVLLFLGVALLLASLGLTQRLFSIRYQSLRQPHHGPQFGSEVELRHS
Kind of experiment: In vitro inhibitory activity against Angiotensin I converting enzyme. The gist of the method:
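Crude ACE from rabbit lung acetone powder, extracted in cold 0.05 M KH2PO4–0.03 M n-octyl-β-D-glucopyranoside pH 8.3, centrifuged 30000g, supernatant dialysed. Assay in 0.1 M KH2PO4–0.3 M NaCl–2% Me2SO, pH 8.3, 37 °C, substrate hippuryl-L-histidyl-L-leucine 2 mM; started by enzyme addition. Activity compared with and without inhibitor (in Me2SO). IC50 from one concentration–response curve per compound.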

In experiment [2] the target is T2, Angiotensin-converting enzyme (Rattus norvegicus) (UniProt P47820).
T2 sequence (whole entry): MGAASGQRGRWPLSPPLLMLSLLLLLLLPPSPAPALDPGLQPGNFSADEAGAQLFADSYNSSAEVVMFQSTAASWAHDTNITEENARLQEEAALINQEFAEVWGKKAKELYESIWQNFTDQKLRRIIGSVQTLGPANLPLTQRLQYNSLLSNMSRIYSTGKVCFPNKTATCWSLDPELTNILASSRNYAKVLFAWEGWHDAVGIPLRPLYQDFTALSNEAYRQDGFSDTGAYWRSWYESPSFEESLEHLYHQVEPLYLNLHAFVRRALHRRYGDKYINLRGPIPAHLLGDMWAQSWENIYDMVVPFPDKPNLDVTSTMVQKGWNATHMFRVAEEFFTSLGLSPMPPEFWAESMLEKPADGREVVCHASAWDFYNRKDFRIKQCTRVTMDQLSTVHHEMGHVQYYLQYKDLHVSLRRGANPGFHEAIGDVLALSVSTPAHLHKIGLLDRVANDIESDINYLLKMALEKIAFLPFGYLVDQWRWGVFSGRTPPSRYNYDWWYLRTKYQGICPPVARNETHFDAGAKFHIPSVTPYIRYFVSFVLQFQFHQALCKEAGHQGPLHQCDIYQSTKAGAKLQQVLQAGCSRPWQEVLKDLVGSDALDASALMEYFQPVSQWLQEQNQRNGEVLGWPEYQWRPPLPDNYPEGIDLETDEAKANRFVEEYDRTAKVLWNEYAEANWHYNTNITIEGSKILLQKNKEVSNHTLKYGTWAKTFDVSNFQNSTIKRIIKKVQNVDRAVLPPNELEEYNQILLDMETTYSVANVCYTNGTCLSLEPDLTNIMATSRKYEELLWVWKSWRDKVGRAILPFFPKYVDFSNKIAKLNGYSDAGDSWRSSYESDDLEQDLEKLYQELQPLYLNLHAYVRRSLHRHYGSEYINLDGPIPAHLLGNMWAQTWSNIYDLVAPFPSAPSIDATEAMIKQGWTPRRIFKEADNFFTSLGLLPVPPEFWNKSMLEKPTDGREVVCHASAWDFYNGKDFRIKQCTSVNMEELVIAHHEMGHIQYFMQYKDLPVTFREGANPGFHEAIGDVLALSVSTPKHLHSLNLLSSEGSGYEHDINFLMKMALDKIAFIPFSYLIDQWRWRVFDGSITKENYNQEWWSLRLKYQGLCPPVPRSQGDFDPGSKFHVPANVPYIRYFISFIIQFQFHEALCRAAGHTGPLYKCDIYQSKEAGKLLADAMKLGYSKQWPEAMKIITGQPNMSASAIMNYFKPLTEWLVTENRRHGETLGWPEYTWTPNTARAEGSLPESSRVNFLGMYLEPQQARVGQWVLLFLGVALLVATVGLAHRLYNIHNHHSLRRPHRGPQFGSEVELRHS
The experiment can be described thus: In vivo mean duration for Angiotensin I converting enzyme inhibitory activity in 2 rats administered perorally at a dose of 1.5 mg/kg. It is filed as functional, organism-based. The arrangement: dose 1.5 mg/kg. The gist of the method:
(§1)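 Conscious normotensive male rats with aortic and vena caval catheters (implanted ≥6 days before), restrained. Angiotensin I and II, 0.25 μg/kg iv, given at 10-min intervals as pressor challenges. Compound given once, generally orally, suspended in 0.5% gum tragacanth. AI repeated every 10 min for ≥2 h. Max inhibition is % of mean of two predose AI responses. Duration runs from dosing until inhibition falls below 30%. ED50 taken from dose–response plot as dose giving 50% inhibition.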

Experiment [3] addresses T2, Angiotensin-converting enzyme (Rattus norvegicus). The experiment can be described thus: In vivo for percent mean decrease in Angiotensin I converting enzyme inhibitory activity in 4 rats administered perorally at a dose of 1.5 mg/kg. It is filed as functional, organism-based. Also noted: dose 1.5 mg/kg. The essentials: as §1
Experiment [4] has the same target. Kind of experiment: In vivo percent mean decrease in Angiotensin I converting enzyme inhibitory activity in 2 rats administered perorally at a dose of 10 mg/kg. Also noted: dose 10 mg/kg. It is filed as functional, organism-based. The essentials: as §1
Experiment [5] has the same target. The experiment can be described thus: In vivo mean duration for Angiotensin I converting enzyme inhibitory activity in 2 rats administered perorally at a dose of 10 mg/kg. It is filed as functional, organism-based. The arrangement: dose 10 mg/kg. The essentials:
as §1

Experiment [6] has the same target. Kind of experiment: In vivo percent mean decrease in Angiotensin I converting enzyme inhibitory activity in 5 rats administered perorally at a dose of 10 mg/kg. It is filed as functional, organism-based. The arrangement: dose 10 mg/kg. The gist of the method:
as §1

The target is the same in experiment [7]. Kind of experiment: In vivo mean duration for Angiotensin I converting enzyme inhibitory activity in 5 rats administered perorally at a dose of 10 mg/kg. It is filed as functional, organism-based. Also noted: dose 10 mg/kg. The gist of the method: as §1
The next experiment has as its system Rattus norvegicus. Kind of experiment: Effective dose against ACE inhibitory activity in rat in vivo. It is filed as functional. The gist of the method: as §1
Experiment [8] has as its target T2, Angiotensin-converting enzyme (Rattus norvegicus). The experiment can be described thus: In vivo percent mean decrease in Angiotensin I converting enzyme inhibitory activity in a rat administered perorally at a dose of 10 mg/kg. It is filed as functional, organism-based. The arrangement: dose 10 mg/kg. The essentials:
as §1

The target is the same in experiment [9]. Kind of experiment: In vivo mean duration for Angiotensin I converting enzyme inhibitory activity in rat administered perorally at a dose of 10 mg/kg. It is filed as functional, organism-based. The arrangement: dose 10 mg/kg. The gist of the method: as §1
Experiment [10] shares this target. Kind of experiment: In vivo percent mean decrease in Angiotensin I converting enzyme activity in 2 rats administered perorally at a dose of 10 mg/kg. The arrangement: dose 10 mg/kg. It is filed as functional, organism-based. The essentials: as §1
The target is the same in experiment [11]. The experiment can be described thus: In vivo percent mean decrease in Angiotensin I converting enzyme inhibitory activity in 2 rats administered perorally at a dose of 1.5 mg/kg. It is filed as functional, organism-based. Also noted: dose 1.5 mg/kg. The essentials: as §1

Consider `O=C(O)CN(C(=O)c1ccccc1S)C1CCCC1`, for which the pIC50 in experiment [1] is 5.32. The Mean duration in experiment [2] is 35 min. Further, in experiment [3], the Mean decrease worked out at 34%.
Turning to `CC(=O)Sc1c(F)cccc1C(=O)N(CC(=O)O)C1CCCC1`, in experiment [1], the negative-log IC50 (pIC50) is 6.22. The Mean decrease in experiment [4] came to 82%. The compound also yielded a Mean duration in experiment [5] of 90 min.
Compound `COc1cccc(C(=O)N(CC(=O)O)C2CCCC2)c1S` showed a pIC50 in experiment [1] of 6.42. The same compound registered a Mean decrease in experiment [6] of 92%. Also, the Mean duration in experiment [7] was found to be 4 h. Besides, the 50% effect level in the experiment with Rattus norvegicus (ED50) was put at a dose of 0.8 mg/kg.
`Cc1cccc(C(=O)N(CC(=O)O)C2CCCC2)c1S` had a pIC50 in [1] of 5.34. The compound further came in with a Mean decrease in experiment [4] of 77%. This compound also came in with a Mean duration in [5] of 50 min.
On the same counts, the results for `O=C(O)CN(C(=O)c1cccc(S)c1)C1CCCC1` are 4.60, 13% and 0 min.
In [1], `O=C(O)CN(C(=O)c1ccccc1[N+](=O)[O-])C1CCCC1` had a pIC50 of 4.00. The same compound returned a Mean decrease in experiment [8] of 25%. Further, the Mean duration in [9] stood at 0 min.
Take `O=C(O)CN(C(=O)c1cc(Cl)ccc1S)C1CCCC1`: in [1], the pIC50 is 4.10. In experiment [5], this compound showed a Mean duration of 0 min. Further, the Mean decrease in [10] came out at 22%.
`CC(C)(C)C(=O)Sc1ccccc1C(=O)N(CC(=O)O)C1CCCC1`: the Mean duration in experiment [2] amounted to 0 min. The compound also registered a Mean decrease in [11] of 19%.
Compound `O=C(O)CN(C(=O)c1cc(Cl)cc(Cl)c1S)C1CCCC1` gave a pIC50 in [1] of 5.39.
`O=C(O)CN(C(=O)c1cccc(Cl)c1S)C1CCCC1` had a pIC50 in [1] of 6.55. Further, the Mean decrease in [6] is 85%. In addition, in experiment [7], the Mean duration was more than 4 h. For the same compound, the ED50 with Rattus norvegicus amounted to 0.3 mg/kg.
On to `O=C(O)CN(C(=O)c1cccc(F)c1S)C1CCCC1`, for which the negative logarithm of the IC50 (pIC50) in experiment [1] was 6.26. Further, in experiment [4], the Mean decrease worked out at 84%. The compound further showed a Mean duration in [5] of 105 min.
On to `CCOC(=O)CN(C(=O)c1cc(Cl)cc(Cl)c1OC(C)=O)C1CCCC1`, for which the pIC50 in experiment [1] is 4.00.
Still for that read-out and setting: for `CC(=O)Sc1ccc(C(=O)N(CC(=O)O)C2CCCC2)cc1` the value was 4.68; for `O=C(O)CN(C(=O)c1ccc(S)cc1)C1CCCC1`, 4.68.
In the case of `CC(C)c1cccc(C(=O)N(CC(=O)O)C2CCCC2)c1S`, in experiment [1], the pIC50 is 3.92. This compound yielded a Mean decrease in experiment [4] of 23%. In experiment [5], the Mean duration is 0 min.
For `O=C(O)CN(C(=O)c1cccc(C(F)(F)F)c1S)C1CCCC1` the same measures were 6.17, 31% and 20 min.
In [1], `CC(=O)Sc1c(C)cccc1C(=O)N(CC(=O)O)C1CCCC1` gave a pIC50 of 5.66. This compound also had a Mean duration in experiment [2] of 20 min. In experiment [11], this compound yielded a Mean decrease of 35%.
For `CC(=O)Sc1ccccc1C(=O)N(CC(=O)O)C1CCCC1` the same measures were 5.04, 0 min and 25%.
In experiment [1], `O=C(O)CN(C(=O)c1cc(Cl)cc(Cl)c1O)C1CCCC1` gave a pIC50 of 4.00.
On the same count and under the same terms, for `O=C(O)CN(C(=O)c1ccccc1C(=O)O)C1CCCC1` the value was 4.00; for `CC(=O)Sc1cccc(C(=O)N(CC(=O)O)C2CCCC2)c1`, 4.55.
